Reference: PubChem BioAssay
The source made the active and inactive calls.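 How the source made its calls, unless noted: active means NADPH fluorescence slope more negative than the mean of all samples by about 3 SD, 99.7% confidence; inactive means the rest.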

How the values were obtained:
[1] = inhibitors of TNFa-induced NFkB p65 translocation, primary screen, imaging, HUVEC, MLSMR starter and 10KST1 sets (AID 438;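 active means inhibition above 20% together with a positive visual image hit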;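 further: compound added about 3h40 before a 20 min TNFalpha stimulation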;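 on inhibition: signal is the nuclear over cytoplasmic p65 intensity ratio per well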); details: HUVEC TNFa-induced p65 nuclear translocation; cell count: measured here: nuclei count (cytotoxicity indicator), at 2.08 µM; inhibition: at 2 µM, stronger effect = higher value, 0% TNFa-plus-vehicle, 100% no-TNFa wells
[2] = reduction of polyQ htt aggregates in cells – imaging, exon1htt(103Q)mCFP cells, high-content imaging, primary screen (AID 483;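 active means visual image review flags a hit and inhibition of aggregation exceeds 20%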;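 further: compound exposure lasted 3 days before fixation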;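 on nuclei count: percent of the per-plate median nuclei count of sample wells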); details: exon1htt(103Q)mCFP cell line, aggregate imaging, at 2 µM; inhibition of aggregation: stronger effect = higher value; nuclei count: measured here: cell count, toxicity
[3] = endothelial E-selectin expression blockers – imaging, HUVEC, immunofluorescence, MLSMR starter and 10KST1 sets, primary screen (AID 487;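 active means visually confirmed hit in the image check and inhibition above 20%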;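 on inhibition: signal is fraction of cell area covered by stained E-selectin grains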;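 on nuclei count: 100% = median nuclei count of all wells on the same plate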); details: HUVEC TNFalpha-induced E-selectin immunofluorescence imaging, at 2 µM; inhibition: stronger effect = higher value; nuclei count: measured here: cell number, toxicity
[4] = molecular target: Voltage-gated potassium channel subunit beta-2 (Rattus norvegicus) (UniProt P62483); assay: inhibitors of rat Kvbeta2 reductase activity – biochemical, NADPH fluorescence, primary screen (AID 622;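 active means fluorescence slope higher than the sample average by over 3 SD, cut at about -0.22 in these data, passing the limit was not always enough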;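 further: slope of raw intensity against log time taken from 70 to 1610 s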); details: recombinant KvBeta, 4-cyanobenzaldehyde reduction, at 10 µM, stronger effect = higher value
[5] = molecular target: Voltage-gated potassium channel subunit beta-2 (Rattus norvegicus) (UniProt P62483); assay: enhancers of rat Kvbeta2 NADPH turnover – biochemical, NADPH fluorescence, primary screen (AID 623); details: Recombinant KvBeta, NADPH fluorescence decrease slope, 10 min; at 10 µM; stronger effect = lower value;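 further: fluorescence intensity change per second fitted from 20 to 320 s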
[6] = molecular target: Alpha-2C adrenergic receptor (Homo sapiens) (UniProt P18825); assay: compounds altering alpha2C-coupled GIRK flux – cell-based, HEK293 alpha2C/GIRK1/2, thallium flux, primary screen (AID 624;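 active means fluorescence slope after compound addition differing from the mean of all screened samples at 99.7% confidence, in either direction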;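 further: slope of fluorescence ratio to pre-addition baseline per second over 15 to 24 s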); details: thallium flux BTC fluorescence, at 10 µM, actives lie on both sides
[7] = inhibitors of larval lipid processing in zebrafish, primary screen, whole organism, PED6 fluorescence, gall bladder and intestine (AID 686;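 active means a full or partial loss of lipid-probe fluorescence in the fish gall bladder, intestine or both, judged by eye; inactive means no fluorescence loss, or compound toxic to the fish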;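 further: larvae 5 to 7 days old with five fish per well; signal comes from phospholipase A2 cleavage of quenched PED6 carried via bile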); details: Zebrafish larvae PED6 lipid processing, fluorescence scoring; screened at 20 µM (by protocol)
Procedure, shortened: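 Incubation: overnight exposure of larvae to compound plus PED6 / Test system: live zebrafish larvae aged 5-7 days, whole organism / Amount: 5 larvae per well / Read-out basis: visual per-well fluorescence inhibition score / Signal: visual fluorescence microscopy scoring of gall bladder, gut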

[8] = blockers of RIG-like receptor reporter activation – cell-based, Sendai virus stimulus, luciferase, 10K MLSCN set, TLR/RLR signaling modifier project, primary screen (AID 602276;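 active means inhibition at or above 50% at 10 µM; inactive means inhibition below 50%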;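 further: firefly luciferase from ISG56 promoter only with Renilla not read in this screen; 0% = Sendai virus plus DMSO and 100% = medium plus DMSO without virus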); details: HEK293 RL24 IRF3 luciferase reporter, at 10 µM, stronger effect = higher value
[9] = TLR3 IRF3 reporter activation blockers – cell-based, poly I:C stimulus, luciferase, 10K MLSCN set, primary screen (AID 602277;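 active means inhibition of the reporter signal at or above 50%; inactive means inhibition below 50%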); details: HEK293-TLR3 RL24 IRF3 luciferase reporter, at 10 µM, stronger effect = higher value

Sequence of Voltage-gated potassium channel subunit beta-2 (Rattus norvegicus) (P62483 whole entry, looked up): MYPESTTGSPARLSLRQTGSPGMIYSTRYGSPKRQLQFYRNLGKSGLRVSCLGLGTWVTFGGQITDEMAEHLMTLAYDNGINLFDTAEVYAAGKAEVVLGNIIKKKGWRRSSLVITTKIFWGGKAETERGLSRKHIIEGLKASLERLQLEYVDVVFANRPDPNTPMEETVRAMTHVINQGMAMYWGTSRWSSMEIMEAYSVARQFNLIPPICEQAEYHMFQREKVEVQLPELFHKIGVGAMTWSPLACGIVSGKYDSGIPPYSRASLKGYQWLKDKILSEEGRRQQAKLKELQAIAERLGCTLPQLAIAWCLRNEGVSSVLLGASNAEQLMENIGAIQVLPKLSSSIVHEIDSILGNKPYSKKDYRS
Sequence of Alpha-2C adrenergic receptor (Homo sapiens) (P18825 whole entry, looked up): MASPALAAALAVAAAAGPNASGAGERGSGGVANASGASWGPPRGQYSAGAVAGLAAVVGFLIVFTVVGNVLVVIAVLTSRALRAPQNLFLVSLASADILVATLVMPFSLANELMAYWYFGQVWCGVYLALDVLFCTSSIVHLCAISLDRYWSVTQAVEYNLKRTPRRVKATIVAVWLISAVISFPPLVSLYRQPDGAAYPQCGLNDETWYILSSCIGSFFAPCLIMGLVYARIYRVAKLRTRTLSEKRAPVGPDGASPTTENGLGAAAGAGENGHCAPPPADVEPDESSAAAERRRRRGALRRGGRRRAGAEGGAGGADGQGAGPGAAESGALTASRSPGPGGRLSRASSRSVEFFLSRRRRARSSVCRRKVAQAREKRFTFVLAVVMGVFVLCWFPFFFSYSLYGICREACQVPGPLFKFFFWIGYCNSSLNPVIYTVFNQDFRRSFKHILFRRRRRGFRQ

CC(CCc1ccccc1)NC(=O)C1CCN(S(=O)(=O)c2cnc[nH]2)CC1 (stereo unspecified)
cell count [1]: 554
inhibition [1]: -20.8% (inactive)
inhibition of aggregation [2]: -7.9% (inactive)
nuclei count [2]: 107%
inhibition [3]: 16.4% (inactive)
nuclei count [3]: 110%
fluorescence slope [4]: -0.367 (inactive)
NADPH fluorescence slope [5]: -5.5e-05 (inactive)
slope [6]: 0.00556 (inactive)
outcome [7]: inactive
inhibition [8]: 9.51% (inactive)
inhibition [9]: 18% (inactive)

CCC1CCCCN1CCCNC(=O)c1ccc(CS(=O)(=O)Cc2ccccc2F)o1 (stereo unspecified)
cell count [1]: 618
inhibition [1]: -20.5% (inactive)
inhibition of aggregation [2]: 7.5% (inactive)
nuclei count [2]: 94.4%
inhibition [3]: -64.6% (inactive)
nuclei count [3]: 91%
fluorescence slope [4]: -0.416 (inactive)
NADPH fluorescence slope [5]: -5.4e-05 (inactive)
slope [6]: 0.00482 (inactive)
outcome [7]: inactive
inhibition [8]: 6.88% (inactive)
inhibition [9]: 20.5% (inactive)

Cc1ccc(CS(=O)(=O)Cc2ccc(C(=O)NCc3ccccn3)o2)cc1
cell count [1]: 454
inhibition [1]: 6% (inactive)
inhibition of aggregation [2]: -2.9% (inactive)
nuclei count [2]: 102%
inhibition [3]: 8.5% (inactive)
nuclei count [3]: 93.1%
fluorescence slope [4]: -0.18 (inactive)
NADPH fluorescence slope [5]: -2.3e-05 (inactive)
slope [6]: 0.00535 (inactive)
outcome [7]: inactive
inhibition [8]: 12% (inactive)
inhibition [9]: 7.77% (inactive)

CCn1c(SCC(N)=O)nnc1-c1ccc(S(=O)(=O)N2CCN(C)CC2)cc1
cell count [1]: 736
inhibition [1]: -10.2% (inactive)
inhibition of aggregation [2]: -23.3% (inactive)
nuclei count [2]: 118%
inhibition [3]: -11.3% (inactive)
nuclei count [3]: 129%
fluorescence slope [4]: -0.396 (inactive)
NADPH fluorescence slope [5]: -1.7e-05 (inactive)
slope [6]: 0.00446 (inactive)
outcome [7]: inactive
inhibition [8]: -10.4% (inactive)
inhibition [9]: -10.4% (inactive)

COc1ccc(C(=O)Nc2ccc(Cl)c(Cl)c2)c(OC)n1
cell count [1]: 799
inhibition [1]: -7.1% (inactive)
inhibition of aggregation [2]: -20.2% (inactive)
nuclei count [2]: 111%
inhibition [3]: -145% (inactive)
nuclei count [3]: 137%
fluorescence slope [4]: -0.364 (inactive)
NADPH fluorescence slope [5]: -6.9e-05 (inactive)
slope [6]: 0.00581 (inactive)
outcome [7]: inactive
inhibition [8]: -13.7% (inactive)
inhibition [9]: -67% (inactive)

Cc1nc2ccc(F)cc2cc1C(=O)NCC1CCCO1 (stereo unspecified)
cell count [1]: 421
inhibition [1]: -8.7% (inactive)
inhibition of aggregation [2]: 7.6% (inactive)
nuclei count [2]: 96.4%
inhibition [3]: -34.7% (inactive)
nuclei count [3]: 115%
fluorescence slope [4]: -0.432 (inactive)
NADPH fluorescence slope [5]: -4.9e-05 (inactive)
slope [6]: 0.00492 (inactive)
outcome [7]: inactive
inhibition [8]: 17.3% (inactive)
inhibition [9]: 27.4% (inactive)

CC1CCCC(C)N1CCNC(=O)C1CCN(S(=O)(=O)N2CCCCC2)CC1 (stereo unspecified)
cell count [1]: 383
inhibition [1]: 4.2% (inactive)
inhibition of aggregation [2]: 17.2% (inactive)
nuclei count [2]: 104%
inhibition [3]: -93.7% (inactive)
nuclei count [3]: 115%
fluorescence slope [4]: -0.384 (inactive)
NADPH fluorescence slope [5]: 1.9e-05 (inactive)
slope [6]: 0.00471 (inactive)
outcome [7]: inactive
inhibition [8]: -6.08% (inactive)
inhibition [9]: -0.147% (inactive)

CC1CN(C(=O)CSc2ncnc3sccc23)CC(C)O1 (stereo unspecified)
cell count [1]: 356
inhibition [1]: -0.9% (inactive)
inhibition of aggregation [2]: -13.4% (inactive)
nuclei count [2]: 98.3%
inhibition [3]: -1.1% (inactive)
nuclei count [3]: 102%
fluorescence slope [4]: -0.469 (inactive)
NADPH fluorescence slope [5]: -2.6e-05 (inactive)
slope [6]: 0.0052 (inactive)
outcome [7]: inactive
inhibition [8]: 10.7% (inactive)
inhibition [9]: 11% (inactive)

CC1=C(C(=O)N2CCOCC2)C(c2ccccc2F)C2=C(CCCC2=O)N1 (stereo unspecified)
cell count [1]: 401
inhibition [1]: -0.8% (inactive)
inhibition of aggregation [2]: -15% (inactive)
nuclei count [2]: 111%
inhibition [3]: -24.5% (inactive)
nuclei count [3]: 121%
fluorescence slope [4]: -0.314 (inactive)
NADPH fluorescence slope [5]: 4.2e-06 (inactive)
slope [6]: 0.00583 (inactive)
outcome [7]: inactive
inhibition [8]: 3.26% (inactive)
inhibition [9]: 6.93% (inactive)

Cc1onc(-c2ccccc2)c1C(=O)NCCN1CCOCC1
cell count [1]: 387
inhibition [1]: 5% (inactive)
inhibition of aggregation [2]: -14% (inactive)
nuclei count [2]: 129%
inhibition [3]: 9.3% (inactive)
nuclei count [3]: 93.5%
fluorescence slope [4]: -0.38 (inactive)
NADPH fluorescence slope [5]: -2.2e-05 (inactive)
slope [6]: 0.0053 (inactive)
outcome [7]: inactive
inhibition [8]: 0.171% (inactive)
inhibition [9]: 0.994% (inactive)

CN(Cc1ccccc1)C(=O)c1cc(-c2ccc(Br)cc2)on1
cell count [1]: 318
inhibition [1]: 2.4% (inactive)
inhibition of aggregation [2]: 14.9% (inactive)
nuclei count [2]: 107%
inhibition [3]: 19.7% (inactive)
nuclei count [3]: 110%
fluorescence slope [4]: -0.399 (inactive)
NADPH fluorescence slope [5]: -3.6e-05 (inactive)
slope [6]: 0.00441 (inactive)
outcome [7]: inactive
inhibition [8]: -49.5% (inactive)
inhibition [9]: -116% (inactive)

C=CCOc1ccc(CN(C)CC(=O)N(CC(C)C)c2c(N)n(CC(C)C)c(=O)[nH]c2=O)cc1
cell count [1]: 492
inhibition [1]: 8.3% (inactive)
inhibition of aggregation [2]: -8.7% (inactive)
nuclei count [2]: 101%
inhibition [3]: -77.8% (inactive)
nuclei count [3]: 123%
fluorescence slope [4]: -0.452 (inactive)
NADPH fluorescence slope [5]: -4.3e-05 (inactive)
slope [6]: 0.00414 (inactive)
outcome [7]: inactive
inhibition [8]: 21.6% (inactive)
inhibition [9]: 19.4% (inactive)

COc1cccc(C2C(C(=O)c3cccs3)=C(O)C(=O)N2CCCn2ccnc2)c1OC (stereo unspecified)
cell count [1]: 406
inhibition [1]: -2% (inactive)
inhibition of aggregation [2]: 12.6% (inactive)
nuclei count [2]: 96.7%
inhibition [3]: -168% (inactive)
nuclei count [3]: 106%
fluorescence slope [4]: -0.341 (inactive)
NADPH fluorescence slope [5]: -6.6e-05 (inactive)
slope [6]: 0.0053 (inactive)
outcome [7]: inactive
inhibition [8]: 8.13% (inactive)
inhibition [9]: 7.94% (inactive)
